Assay results published in ChEMBL document CHEMBL4270544, “Design, synthesis and biological evaluation of a novel tubulin inhibitor 7a3 targeting the colchicine binding site” (Eur J Med Chem, 2018).
pIC50: −log10 of the molar value. The source made the active and inactive calls. The calls are words filed in the database; no cut-off is given here.

Assays:
MDA-MB-231 = assay: Antiproliferative activity against human MDA-MB-231 cells after 72 hrs by CCK8 assay; format: functional, cell-based; settings: MDA-MB-231, 72 h
Summary of the method: (§1)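 CCK-8 proliferation assay with CA-4 as positive control. IC50 is the concentration giving 50% inhibition of proliferation. Mean ± SEM from three independent experiments.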

HeLa = assay: Antiproliferative activity against human HeLa cells after 72 hrs by CCK8 assay; format: functional, cell-based; summary of the method: as §1
A549 = assay: Antiproliferative activity against human A549 cells after 72 hrs by CCK8 assay; format: functional, cell-based; settings: A549, 72 h; summary of the method: as §1
MCF7 = assay: Antiproliferative activity against human MCF7 cells after 72 hrs by CCK8 assay; format: functional, cell-based; settings: MCF7, 72 h; summary of the method: as §1
SK-OV-3 [1] = assay: Cell cycle arrest in human SKOV3 cells assessed as accumulation at G2/M phase at 40 nM after 24 hrs by propidium iodide staining based flow cytometry (reference value: 24.99%); format: functional
Summary of the method: (§2)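 SK-OV-3 cells exposed to 40, 80 or 160 nM for 24 h, with untreated cells as control. Stained with PI and analysed by flow cytometry for phase distribution. Mean ± SEM of three independent experiments; t-test against control.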

SK-OV-3 [2] = assay: Cell cycle arrest in human SKOV3 cells assessed as accumulation at S phase at 80 nM after 24 hrs by propidium iodide staining based flow cytometry (reference value: 18.09%); format: functional; summary of the method: as §2
SK-OV-3 [3] = assay: Cell cycle arrest in human SKOV3 cells assessed as accumulation at S phase at 160 nM after 24 hrs by propidium iodide staining based flow cytometry (reference value: 18.09%); format: functional; summary of the method: as §2
SK-OV-3 [4] = assay: Induction of apoptosis in human SKOV3 cells assessed as live cells at 40 nM after 48 hrs by Annexin-V-FITC/propidium iodide staining based flow cytometry (reference value: 94.43%); format: functional
SK-OV-3 [5] = assay: Induction of apoptosis in human SKOV3 cells assessed as early apoptotic cells at 40 nM after 48 hrs by Annexin-V-FITC/propidium iodide staining based flow cytometry (reference value: 0.97%); format: functional
SK-OV-3 [6] = assay: Induction of apoptosis in human SKOV3 cells assessed as necrotic cells at 40 nM after 48 hrs by Annexin-V-FITC/propidium iodide staining based flow cytometry (reference value: 0.67%); format: functional
SK-OV-3 [7] = assay: Induction of apoptosis in human SKOV3 cells assessed as early apoptotic cells at 80 nM after 48 hrs by Annexin-V-FITC/propidium iodide staining based flow cytometry (reference value: 0.97%); format: functional
SK-OV-3 [8] = assay: Induction of apoptosis in human SKOV3 cells assessed as late apoptotic cells at 80 nM after 48 hrs by Annexin-V-FITC/propidium iodide staining based flow cytometry (reference value: 3.93%); format: functional
SK-OV-3 [9] = assay: Induction of apoptosis in human SKOV3 cells assessed as necrotic cells at 80 nM after 48 hrs by Annexin-V-FITC/propidium iodide staining based flow cytometry (reference value: 0.67%); format: functional
SK-OV-3 [10] = assay: Induction of apoptosis in human SKOV3 cells assessed as necrotic cells at 160 nM after 48 hrs by Annexin-V-FITC/propidium iodide staining based flow cytometry (reference value: 0.67%); format: functional
SK-OV-3 [11] = assay: Antimigratory activity against human SKOV3 cells assessed as wound closure at 80 nM after 24 hrs by microscopy based scratch wound assay (reference value: 79.5 +/- 2.8%); format: functional
SK-OV-3 [12] = assay: Antimigratory activity against human SKOV3 cells assessed as number of migrated cells at 25 nM after 24 hrs by crystal violet staining based transwell migration assay (reference value: 49.3 to 50.7); format: functional
Bos taurus [13] = species on record: Bos taurus; assay: Inhibition of bovine MAP-rich tubulin polymerization measured every 1 min for 30 mins
Summary of the method: (§3)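 Purified tubulin polymerization followed at 37 °C by absorbance at 340 nm, read every 1 min for 30 min. Test concentrations 2.5, 10 and 40 µM. CA-4 at 10 µM served as positive control and DMSO (1%, v/v) as vehicle. Polymerization is expressed relative to the vehicle group.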

Bos taurus [14] = species on record: Bos taurus; assay: Inhibition of bovine MAP-rich tubulin polymerization at 2.5 uM measured every 1 min for 30 mins relative to control; summary of the method: as §3
Bos taurus [15] = species on record: Bos taurus; assay: Inhibition of bovine MAP-rich tubulin polymerization at 10 uM measured every 1 min for 30 mins relative to control; summary of the method: as §3
SK-OV-3 [16] = assay: Inhibition of tubulin assembly in human SKOV3 cells assessed as abnormal mitotic spindle formation at 10 to 1000 nM after 24 hrs by DAPI staining based immunofluorescence microscopic method; format: functional, cell-based
Summary of the method: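 SK-OV-3 cells exposed to DMSO or 10, 100 or 1000 nM for 24 h. Fixed in methanol, stained with FITC anti-β-tubulin antibody, counterstained with DAPI, and imaged by confocal microscopy.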

Mus musculus [17] = assay: Area under the first moment curve (0 to 24 hrs) in C57 mouse at 50 mg/kg, ip administered as single dose by LC-MS/MS analysis; format: ADME, organism-based; settings: in vivo
Summary of the method: (§4)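 Male C57 mice, one intraperitoneal dose. Blood drawn from submaxillary vein at 0, 5, 15, 30 min and 1, 2, 4, 8, 12, 24 h. Plasma measured by LC/MS/MS in MRM mode with CA-4 as internal standard. Calibration by weighted linear regression over 0.01–500 ng/mL. Parameters obtained by non-compartmental analysis.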

[18] = AUC (0 to infinity) in C57 mouse at 50 mg/kg, ip administered as single dose by LC-MS/MS analysis; format: ADME, organism-based; parameters: dose 50 mg/kg, time infinity, route intraperitoneal; settings: in vivo; summary of the method: as §4
SK-OV-3 [19] = assay: Antitumor activity against human SKOV3 cells xenografted in Balb/c mouse assessed as reduction in tumor growth at 50 mg/kg, ip administered every two days for three times measured every 3 to 4 days relative to control; format: functional; parameters: scale not given: the % may be the effect or the level left
Summary of the method: (§5)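 Six-week-old Balb/c nude mice given subcutaneous SK-OV-3 cells in the back. Randomised into three groups at about 200 mm3 tumour size. Dosed 50 mg/kg intraperitoneally in 5% DMSO/olive oil every two days, three times; vehicle group as control. Tumour volume and body weight tracked; six animals per group, mean ± SEM, t-test.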

Mus musculus [20] = assay: Toxicity in Balb/c mouse xenografted with human SKOV3 cells assessed as body weight loss at 50 mg/kg, ip administered every two days for three times measured during compound dosing; format: organism-based; settings: in vivo; summary of the method: as §5
Mus musculus [21] = assay: Toxicity in Balb/c mouse xenografted with human SKOV3 cells assessed as pathological changes in spleen at 50 mg/kg, ip administered every two days for three times by hematoxylin and eosin staining based assay; format: organism-based; settings: in vivo
Summary of the method: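 Six-week-old Balb/c nude mice received subcutaneous SK-OV-3 cells in the back. At ~200 mm3 tumour size they were randomized to vehicle or drug groups, six per group. Drug was given in 5% (v/v) DMSO/olive oil, intraperitoneally, every two days for three doses. Heart, liver, spleen, lung and kidney were collected and examined by H&E staining.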

Mus musculus [22] = assay: Toxicity in Balb/c mouse xenografted with human SKOV3 cells assessed as pathological changes in kidney at 50 mg/kg, ip administered every two days for three times by hematoxylin and eosin staining based assay; format: organism-based; settings: in vivo
Summary of the method: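 In SK-OV-3 xenografted Balb/c nude mice dosed 50 mg/kg intraperitoneally in 5% DMSO/olive oil every two days, three times, organs were collected and examined after H&E staining.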

SK-OV-3 [23] = assay: Cell cycle arrest in human SKOV3 cells assessed as accumulation at G2/M phase at 160 nM after 24 hrs by propidium iodide staining based flow cytometry (reference value: 14.12%)

pIC50 (MDA-MB-231): 7.51
pIC50 (HeLa): 7.48
pIC50 (A549): 7.17
pIC50 (MCF7): 7.45
inhibition (Bos taurus [13]): Dose-dependent effect
inhibition (Bos taurus [14]): 30.5%
inhibition (Bos taurus [15]): 60.4%
AUMC (Mus musculus [17]): 1498 hr.hr.ng/ml
AUC(0-inf) [18]: 1170 ng·h/mL
SMILES: CCOc1ccc(-c2cn(C)nc2-c2cc(OC)c(OC)c(OC)c2)cc1
Activity (SK-OV-3 [1]): 24.6%
Activity (SK-OV-3 [2]): 24.15%
Activity (SK-OV-3 [3]): 26.16%
Activity (SK-OV-3 [4]): 91.03%
Activity (SK-OV-3 [5]): 1.35%
Activity (SK-OV-3 [6]): 0.97%
Activity (SK-OV-3 [7]): 5.05%
Activity (SK-OV-3 [8]): 18.67%
Activity (SK-OV-3 [9]): 2.72%
Activity (SK-OV-3 [10]): 1.28%
Activity (SK-OV-3 [11]): 44.3%
Activity (SK-OV-3 [12]): 27.3
inhibition (SK-OV-3 [16]): Active
Activity (SK-OV-3 [19]): 62.8%
Activity (Mus musculus [20]): Non-Toxic
Activity (Mus musculus [21]): Non-Toxic
Activity (Mus musculus [22]): Non-Toxic
Activity (SK-OV-3 [23]): 65.79%
